Assay results as given in ChEMBL document CHEMBL3414508, “A few atoms make the difference: synthetic, CD, NMR and computational studies on antiviral and antibacterial activities of glycopeptide antibiotic aglycon derivatives” (Eur J Med Chem, 2015).
Values after ≈ are worked out from the molar mass of the structure shown.

Legend:
[1] = Cytotoxicity against MDCK cells after 72 hrs by microscopic analysis; format: cell-based, Canis lupus familiaris; settings: dog
Method in brief: (§1)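 Uninfected MDCK cultures were run in parallel with serial compound dilutions for 72 h at 35°C. MCC is the concentration producing minimal changes in cell morphology, judged by microscopy. […] Means of 2 to 5 independent tests.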

[2] = Cytotoxicity against MDCK cells after 72 hrs by MTS assay; format: cell-based, Canis lupus familiaris; settings: dog; method in brief: as §1
[3] = Antiviral activity against Influenza A virus (A/Hong Kong/7/1987(H3N2)) infected in MDCK cells assessed as reduction of virus-induced cytopathic effect after 72 hrs by microscopic analysis; format: functional, cell-based
Method in brief: (§2)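 Subconfluent MDCK cultures given serial compound dilutions together with virus at MOI 0.0004 PFU/cell. Incubation 72 h at 35°C. […] Means of 2 to 5 independent tests.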

[4] = Antiviral activity against Influenza A virus (A/Hong Kong/7/1987(H3N2)) infected in MDCK cells assessed as cell viability after 72 hrs by MTS assay; format: functional, cell-based; method in brief: as §2
Influenza B virus [5] = assay: Antiviral activity against Influenza B virus (B/Hong Kong/05/1972) infected in MDCK cells assessed as reduction of virus-induced cytopathic effect after 72 hrs by microscopic analysis; format: functional, cell-based; settings: B/Hong Kong/05/1972, MDCK; method in brief: as §2
Influenza B virus [6] = assay: Antiviral activity against Influenza B virus (B/Hong Kong/05/1972) infected in MDCK cells assessed as cell viability after 72 hrs by MTS assay; format: functional, cell-based; settings: B/Hong Kong/05/1972, MDCK; method in brief: as §2
Influenza A virus [7] = assay: Antiviral activity against Influenza A virus (A/Puerto Rico/8/34(H1N1)) infected in MDCK cells assessed as cell viability after 72 hrs by MTS assay; format: functional, organism-based, A/Puerto Rico/8/1934(H1N1); settings: Influenza A virus, A/Puerto Rico/8/1934(H1N1), MDCK, 72 h; method in brief: as §2
Influenza A virus [8] = assay: Antiviral activity against Influenza A virus (A/Puerto Rico/8/34(H1N1)) infected in MDCK cells assessed as reduction of virus-induced cytopathic effect after 72 hrs by microscopic analysis; format: functional, organism-based; settings: A/Puerto Rico/8/1934(H1N1)
Method in brief: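 Subconfluent MDCK cultures given serial compound dilutions together with virus at MOI 0.0004 PFU/cell. Incubation 72 h at 35°C. Means of 2 to 5 independent tests.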

Bacillus spizizenii = assay: Antibacterial activity against Bacillus subtilis ATCC 6633 by broth microdilution method; format: functional
Staphylococcus aureus [9] = assay: Antibacterial activity against methicillin-sensitive Staphylococcus aureus ATCC 29213 by broth microdilution method; format: functional
Staphylococcus aureus [10] = assay: Antibacterial activity against methicillin-resistant Staphylococcus aureus ATCC 33591 by broth microdilution method; format: functional
[11] = test system: Staphylococcus epidermidis; assay: Antibacterial activity against Staphylococcus epidermidis expressing mecA by broth microdilution method; format: functional
[12] = test system: Staphylococcus epidermidis; assay: Antibacterial activity against biofilm producing Staphylococcus epidermidis ATCC 35984 by broth microdilution method; format: functional
Enterococcus faecalis [13] = assay: Antibacterial activity against Enterococcus faecalis ATCC 29212 by broth microdilution method; format: functional
Enterococcus faecalis [14] = assay: Antibacterial activity against VanB+ Enterococcus faecalis ATCC 51299 by broth microdilution method; format: functional
Enterococcus faecalis [15] = assay: Antibacterial activity against VanA+ Enterococcus faecalis 15376 by broth microdilution method; format: functional

SMILES | MCC at 72 h [1] [µM] | CC50 at 72 h [2] [µM] | EC50 [3] [µM] | EC50 [4] [µM] | EC50 (Influenza B virus [5]) [µM] | EC50 (Influenza B virus [6]) [µM] | EC50 (Influenza A virus [7]) [µM] | EC50 (Influenza A virus [8]) [µM] | MIC (Bacillus spizizenii) [µg/mL] | MIC (Staphylococcus aureus [9]) [µg/mL] | MIC (Staphylococcus aureus [10]) [µg/mL] | MIC [11] [µg/mL] | MIC [12] [µg/mL] | MIC (Enterococcus faecalis [13]) [µg/mL] | MIC (Enterococcus faecalis [14]) [µg/mL] | MIC (Enterococcus faecalis [15]) [µg/mL]
COC(=O)[C@H]1NC(=O)[C@H]2NC(=O)[C@H](NC(=O)[C@@H]3NC(=O)[C@H]4NC(=O)[C@H](NC(=O)[C@H](N)c5ccc(O)c(c5)Oc5cc4cc(O)c5C)[C@H](O)c4ccc(cc4)Oc4cc3cc(c4O)Oc3ccc(cc3)[C@H]2O)c2ccc(O)c(c2)-c2c(O)cc(O)cc21 | 81 | 44 | 4.6 | 2.5 | 5.1 | 5.4 |  |  |  |  |  |  |  |  |  | 
CC(=O)N[C@H]1[C@H](O[C@@H]2c3ccc(c(Cl)c3)Oc3cc4cc(c3O)Oc3ccc(cc3Cl)C[C@H]3NC(=O)[C@H](N)c5ccc(O)c(c5)Oc5cc(O)cc(c5)[C@H](NC3=O)C(=O)N[C@H]4C(=O)N[C@H]3C(=O)N[C@@H]2C(=O)N[C@H](C(=O)O)c2cc(O)cc(O)c2-c2cc3ccc2O)O[C@H](CO)[C@@H](O)[C@@H]1O | ≥ 100 | > 100 | 17 | 34 | > 100 | > 100 | 43 |  |  |  |  |  |  |  |  | 
COC(=O)[C@H]1NC(=O)[C@H]2NC(=O)[C@H](NC(=O)[C@@H]3NC(=O)[C@H]4NC(=O)[C@H](NC(=O)[C@H](Nc5c(NCc6ccc(-c7ccccc7)cc6)c(=O)c5=O)c5ccc(O)c(c5)Oc5cc4cc(O)c5C)[C@H](O)c4ccc(cc4)Oc4cc3cc(c4O)Oc3ccc(cc3)[C@H]2O)c2ccc(O)c(c2)-c2c(O)cc(O)cc21 [listing 1 of 2 here] | 20 | 39 | 0.15 | ≤ 0.42 | 0.84 | 1 | 0.21 | 0.15 |  |  |  |  |  |  |  | 
COC(=O)[C@H]1NC(=O)[C@H]2NC(=O)[C@H](NC(=O)[C@@H]3NC(=O)[C@H]4NC(=O)[C@H](NC(=O)[C@H](Nc5c(NCc6ccc(-c7ccccc7)cc6)c(=O)c5=O)c5ccc(O)c(c5)Oc5cc4cc(O)c5C)[C@H](O)c4ccc(cc4)Oc4cc3cc(c4O)Oc3ccc(cc3)[C@H]2O)c2ccc(O)c(c2)-c2c(O)cc(O)cc21 [listing 2 of 2 here] |  |  |  |  |  |  |  |  | 2 (≈ 1.39 µM) | 1 (≈ 0.697 µM) | 8 (≈ 5.57 µM) | 2 (≈ 1.39 µM) | 2 (≈ 1.39 µM) | 1 (≈ 0.697 µM) | 8 (≈ 5.57 µM) | 
CC(=O)N[C@H]1[C@H](O[C@@H]2c3ccc(c(Cl)c3)Oc3cc4cc(c3O)Oc3ccc(cc3Cl)C[C@H]3NC(=O)[C@H](Nc5c(NCc6ccc(-c7ccccc7)cc6)c(=O)c5=O)c5ccc(O)c(c5)Oc5cc(O)cc(c5)[C@H](NC3=O)C(=O)N[C@H]4C(=O)N[C@H]3C(=O)N[C@@H]2C(=O)N[C@H](C(=O)O)c2cc(O)cc(O)c2-c2cc3ccc2O)O[C@H](CO)[C@@H](O)[C@@H]1O [listing 1 of 2 here] | 0.8 | 6.5 | > 100 | > 100 | > 100 | > 100 | > 100 | > 100 |  |  |  |  |  |  |  | 
CC(=O)N[C@H]1[C@H](O[C@@H]2c3ccc(c(Cl)c3)Oc3cc4cc(c3O)Oc3ccc(cc3Cl)C[C@H]3NC(=O)[C@H](Nc5c(NCc6ccc(-c7ccccc7)cc6)c(=O)c5=O)c5ccc(O)c(c5)Oc5cc(O)cc(c5)[C@H](NC3=O)C(=O)N[C@H]4C(=O)N[C@H]3C(=O)N[C@@H]2C(=O)N[C@H](C(=O)O)c2cc(O)cc(O)c2-c2cc3ccc2O)O[C@H](CO)[C@@H](O)[C@@H]1O [listing 2 of 2 here] |  |  |  |  |  |  |  |  | 4 (≈ 2.4 µM) | 1 (≈ 0.601 µM) | 4 (≈ 2.4 µM) | 1 (≈ 0.601 µM) | 1 (≈ 0.601 µM) | 4 (≈ 2.4 µM) | 8 (≈ 4.81 µM) | 256 (≈ 154 µM)
COC(=O)[C@H]1NC(=O)[C@H]2NC(=O)[C@H](NC(=O)[C@@H]3NC(=O)[C@H]4NC(=O)[C@@H](Cc5ccc(c(Cl)c5)Oc5cc3cc(c5O)Oc3ccc(cc3Cl)[C@H]2O[C@@H]2O[C@H](CO)[C@@H](O)[C@H](O)[C@H]2NC(C)=O)NC(=O)[C@H](N)c2ccc(O)c(c2)Oc2cc(O)cc4c2)c2ccc(O)c(c2)-c2c(O)cc(O)cc21 | 100 | > 100 | > 100 | > 100 | > 100 | > 100 | > 100 | > 100 |  |  |  |  |  |  |  | 
COC(=O)[C@H]1NC(=O)[C@H]2NC(=O)[C@H](NC(=O)[C@@H]3NC(=O)[C@H]4NC(=O)[C@@H](Cc5ccc(c(Cl)c5)Oc5cc3cc(c5O)Oc3ccc(cc3Cl)[C@H]2O[C@@H]2O[C@H](CO)[C@@H](O)[C@H](O)[C@H]2NC(C)=O)NC(=O)[C@H](Nc2c(OC)c(=O)c2=O)c2ccc(O)c(c2)Oc2cc(O)cc4c2)c2ccc(O)c(c2)-c2c(O)cc(O)cc21 | 100 | > 100 | > 100 | > 100 | > 100 | > 100 | > 100 | > 100 |  |  |  |  |  |  |  | 
